According to ChEMBL document CHEMBL4190234, “Design, synthesis and anticancer activity of new monastrol analogues bearing 1,3,4-oxadiazole moiety” (Eur J Med Chem, 2017):

What was measured:
Format in all cases: functional
[1] = system: SN12C; assay: Growth inhibition of human SN12C cells at 10 uM incubated for 48 hrs by sulforhodamine B assay relative to control; conditions: read-out: GI
How it was run: (§1)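 NCI single-dose screen: cells grown in RPMI 1640 with 5% FBS and 2 mM L-glutamine, plated at 5,000–40,000 cells/well and preincubated 24 h at 37 °C, 5% CO2. Compounds taken from DMSO stock and tested at final 10 µM for 48 h. Cells fixed with TCA, stained with 0.4% SRB, absorbance read at 515 nm. Percentage growth calculated against untreated controls; controls held DMSO at the same dilution.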

[2] = system: UO-31; assay: Growth inhibition of human UO31 cells at 10 uM incubated for 48 hrs by sulforhodamine B assay relative to control; conditions: UO-31, 48 h, read-out: GI; how it was run: as §1
[3] = system: OVCAR-4; assay: Growth inhibition of human OVCAR4 cells at 10 uM incubated for 48 hrs by sulforhodamine B assay relative to control; conditions: OVCAR-4, 48 h, read-out: GI
How it was run: (§2)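 Single-dose screen at 10 μM final: cells in RPMI 1640, 5% FBS, 2 mM L-glutamine, plated 5,000–40,000/well, preincubated 24 h at 37°C, 5% CO2; drug 48 h; adherent cells fixed with 10% TCA, suspension cells with 16% TCA; SRB stain, absorbance 515 nm; percentage growth versus untreated control, with time-zero plates.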

[4] = system: OVCAR-5; assay: Growth inhibition of human OVCAR5 cells at 10 uM incubated for 48 hrs by sulforhodamine B assay relative to control; conditions: OVCAR-5, 48 h, read-out: GI; how it was run: as §2
[5] = system: SF-539; assay: Growth inhibition of human SF539 cells at 10 uM incubated for 48 hrs by sulforhodamine B assay relative to control; conditions: SF-539, 48 h, read-out: GI; how it was run: as §1
[6] = system: DU-145; assay: Growth inhibition of human DU145 cells at 10 uM incubated for 48 hrs by sulforhodamine B assay relative to control; conditions: DU-145, 48 h, read-out: GI; how it was run: as §2
[7] = system: SK-OV-3; assay: Growth inhibition of human SKOV3 cells at 10 uM incubated for 48 hrs by sulforhodamine B assay relative to control; conditions: SK-OV-3, 48 h, read-out: GI; how it was run: as §1
[8] = system: EKVX; assay: Growth inhibition of human EKVX cells at 10 uM incubated for 48 hrs by sulforhodamine B assay relative to control; conditions: read-out: GI; how it was run: as §2
[9] = system: MOLT-4; assay: Growth inhibition of human MOLT4 cells at 10 uM incubated for 48 hrs by sulforhodamine B assay relative to control; conditions: MOLT-4, 48 h, read-out: GI; how it was run: as §2
[10] = system: MDA-MB-468; assay: Growth inhibition of human MDA-MB-468 cells at 10 uM incubated for 48 hrs by sulforhodamine B assay relative to control; conditions: MDA-MB-468, 48 h, read-out: GI; how it was run: as §2
[11] = system: NCI-H522; assay: Growth inhibition of human NCI-H522 cells at 10 uM incubated for 48 hrs by sulforhodamine B assay relative to control; conditions: NCI-H522, 48 h, read-out: GI; how it was run: as §2
[12] = system: A549; assay: Growth inhibition of human A549/ATCC cells at 10 uM incubated for 48 hrs by sulforhodamine B assay relative to control; conditions: A549, 48 h, read-out: GI; how it was run: as §2
[13] = system: NCI-H226; assay: Growth inhibition of human NCI-H226 cells at 10 uM incubated for 48 hrs by sulforhodamine B assay relative to control; conditions: NCI-H226, 48 h, read-out: GI; how it was run: as §2
[14] = system: HCT-116; assay: Growth inhibition of human HCT116 cells at 10 uM incubated for 48 hrs by sulforhodamine B assay relative to control; conditions: HCT-116, 48 h, read-out: GI; how it was run: as §2
[15] = system: BT-549; assay: Growth inhibition of human BT549 cells at 10 uM incubated for 48 hrs by sulforhodamine B assay relative to control; conditions: BT-549, 48 h, read-out: GI; how it was run: as §2
[16] = system: RXF 393; assay: Growth inhibition of human RXF393 cells at 10 uM incubated for 48 hrs by sulforhodamine B assay relative to control; conditions: RXF 393, 48 h, read-out: GI; how it was run: as §2
[17] = system: HCT-15; assay: Growth inhibition of human HCT15 cells at 10 uM incubated for 48 hrs by sulforhodamine B assay relative to control; conditions: HCT-15, 48 h, read-out: GI; how it was run: as §2
[18] = system: CAKI-1; assay: Growth inhibition of human Caki1 cells at 10 uM incubated for 48 hrs by sulforhodamine B assay relative to control; conditions: CAKI-1, 48 h, read-out: GI; how it was run: as §2
[19] = system: A498; assay: Growth inhibition of human A498 cells at 10 uM incubated for 48 hrs by sulforhodamine B assay relative to control; conditions: A498, 48 h, read-out: GI; how it was run: as §2
[20] = system: NCI-H23; assay: Growth inhibition of human NCI-H23 cells at 10 uM incubated for 48 hrs by sulforhodamine B assay relative to control; conditions: NCI-H23, 48 h, read-out: GI; how it was run: as §2
[21] = system: NCI/ADR-RES; assay: Growth inhibition of human NCI/ADR-RES cells at 10 uM incubated for 48 hrs by sulforhodamine B assay relative to control; conditions: read-out: GI; how it was run: as §2
[22] = system: HL-60(TB); assay: Growth inhibition of human HL-60(TB) cells at 10 uM incubated for 48 hrs by sulforhodamine B assay relative to control; conditions: HL-60, 48 h, read-out: GI
How it was run: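 Single dose of 10 µM in the NCI ~60-line panel. Cells grown in RPMI 1640 with 5% FBS and 2 mM L-glutamine, plated and pre-incubated 24 h, then exposed 48 h at 37°C under 5% CO2. Suspension cells fixed with TCA (16% final) and stained with sulforhodamine B, A515 read. Reported as percent growth versus untreated control and as GI%.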

[23] = system: HOP-92; assay: Growth inhibition of human HOP92 cells at 10 uM incubated for 48 hrs by sulforhodamine B assay relative to control; conditions: HOP-92, 48 h, read-out: GI; how it was run: as §2
[24] = system: HOP-62; assay: Growth inhibition of human HOP62 cells at 10 uM incubated for 48 hrs by sulforhodamine B assay relative to control; conditions: HOP-62, 48 h, read-out: GI; how it was run: as §2
[25] = system: OVCAR-3; assay: Growth inhibition of human OVCAR3 cells at 10 uM incubated for 48 hrs by sulforhodamine B assay relative to control; conditions: OVCAR-3, 48 h, read-out: GI; how it was run: as §2
[26] = system: SNB-75; assay: Growth inhibition of human SNB75 cells at 10 uM incubated for 48 hrs by sulforhodamine B assay relative to control; conditions: SNB-75, 48 h, read-out: GI; how it was run: as §1
[27] = system: HCC 2998; assay: Growth inhibition of human HCC2998 cells at 10 uM incubated for 48 hrs by sulforhodamine B assay relative to control; conditions: HCC 2998, 48 h, read-out: GI; how it was run: as §2
[28] = system: 786-0; assay: Growth inhibition of human 786-0 cells at 10 uM incubated for 48 hrs by sulforhodamine B assay relative to control; conditions: 786-0, 48 h, read-out: GI; how it was run: as §2
[29] = system: MDA-MB-435; assay: Growth inhibition of human MDA-MB-435 cells at 10 uM incubated for 48 hrs by sulforhodamine B assay relative to control; conditions: MDA-MB-435, 48 h, read-out: GI; how it was run: as §2

Row | Structure (SMILES) | inhibition of growth at 10 µM [1] [%] | inhibition of growth at 10 µM [2] [%] | inhibition of growth at 10 µM [3] [%] | inhibition of growth at 10 µM [4] [%] | inhibition of growth at 10 µM [5] [%] | inhibition of growth at 10 µM [6] [%] | inhibition of growth at 10 µM [7] [%] | inhibition of growth at 10 µM [8] [%] | inhibition of growth at 10 µM [9] [%] | inhibition of growth at 10 µM [10] [%] | inhibition of growth at 10 µM [11] [%] | inhibition of growth at 10 µM [12] [%] | inhibition of growth at 10 µM [13] [%] | inhibition of growth at 10 µM [14] [%] | inhibition of growth at 10 µM [15] [%] | inhibition of growth at 10 µM [16] [%] | inhibition of growth at 10 µM [17] [%] | inhibition of growth at 10 µM [18] [%] | inhibition of growth at 10 µM [19] [%] | inhibition of growth at 10 µM [20] [%] | other results
1 | CCOC(=O)C1=C(C)NC(SCc2nnc(-c3ccc(Cl)cc3)o2)=NC1c1ccccc1 (stereo not given) | 14.8 | 19.4 | < 10 | < 10 | < 10 | < 10 | 25.6 | 14.8 | 31.3 | 14.7 | 54.1 | 29 | 11.4 | 36.8 | 42.7 | < 10 | 21.8 | 22.3 | < 10 | < 10 | inhibition of growth at 10 µM [21]: < 10%; inhibition of growth at 10 µM [22]: 38%; inhibition of growth at 10 µM [23]: 40.1%; inhibition of growth at 10 µM [24]: 27.8%; inhibition of growth at 10 µM [25]: < 10%; inhibition of growth at 10 µM [26]: < 10%; inhibition of growth at 10 µM [27]: < 10%; inhibition of growth at 10 µM [28]: 31.4%; inhibition of growth at 10 µM [29]: < 10%
2 | CCOC(=O)C1=C(C)NC(SCc2nnc(-c3ccc(Cl)cc3)o2)=NC1c1ccc(OC)cc1 (stereo not given) | < 10 | 20.3 | < 10 | < 10 | < 10 | < 10 | < 10 | < 10 | < 10 | < 10 | < 10 | 11.5 | 11.8 | < 10 | 16.9 | < 10 | < 10 | 17.8 | < 10 | < 10 | inhibition of growth at 10 µM [21]: < 10%; inhibition of growth at 10 µM [22]: < 10%; inhibition of growth at 10 µM [23]: 17.6%; inhibition of growth at 10 µM [24]: < 10%; inhibition of growth at 10 µM [25]: < 10%; inhibition of growth at 10 µM [26]: 18.9%; inhibition of growth at 10 µM [27]: < 10%; inhibition of growth at 10 µM [28]: 18.8%; inhibition of growth at 10 µM [29]: < 10%
3 | CCOC(=O)C1=C(C)NC(SCc2nnc(-c3ccc(Cl)cc3)o2)=NC1c1ccc(Br)cc1 (stereo not given) | < 10 | 47.6 | 30.4 | < 10 | 11.3 | 15.7 | 18 | 28.7 | 91.7 | 41.8 | 32.4 | 37.6 | 21.1 | 51.4 | 20.2 | 25 | 34.9 | 32.8 | 26.8 | 24.3 | inhibition of growth at 10 µM [21]: 32.5%; inhibition of growth at 10 µM [22]: 77.5%; inhibition of growth at 10 µM [23]: 42.2%; inhibition of growth at 10 µM [24]: 13.1%; inhibition of growth at 10 µM [25]: 22.5%; inhibition of growth at 10 µM [26]: 32.3%; inhibition of growth at 10 µM [27]: < 10%; inhibition of growth at 10 µM [28]: 15.1%; inhibition of growth at 10 µM [29]: 34.9%
4 | CCOC(=O)C1=C(C)NC(SCc2nnc(-c3ccc(Cl)cc3)o2)=NC1c1ccc(Cl)cc1 (stereo not given) | < 10 | 51.3 | 30 | 10.4 | 12.3 | 12.8 | 17.4 | 19.9 | 93 | 51 | 31.1 | 31 | 30.1 | 53.8 | 24.7 | 32.3 | 32.4 | 38.4 | 19.3 | 21.2 | inhibition of growth at 10 µM [21]: 30.1%; inhibition of growth at 10 µM [22]: 78.6%; inhibition of growth at 10 µM [23]: 35.9%; inhibition of growth at 10 µM [24]: < 10%; inhibition of growth at 10 µM [25]: 29.2%; inhibition of growth at 10 µM [26]: 26.3%; inhibition of growth at 10 µM [27]: 20.1%; inhibition of growth at 10 µM [28]: 16.6%; inhibition of growth at 10 µM [29]: 30.4%
5 | CCOC(=O)C1=C(C)NC(SCc2nnc(-c3ccc(Cl)cc3)o2)=NC1c1ccc(F)cc1 (stereo not given) | < 10 | 22.2 | < 10 | < 10 | < 10 | < 10 | < 10 | < 10 | 20.4 | 17.1 | 17.5 | 11.7 | 10.6 | 21.7 | < 10 | < 10 | 15.8 | 17.5 | 12.3 | < 10 | inhibition of growth at 10 µM [21]: < 10%; inhibition of growth at 10 µM [22]: 23.5%; inhibition of growth at 10 µM [23]: 27.8%; inhibition of growth at 10 µM [24]: < 10%; inhibition of growth at 10 µM [25]: < 10%; inhibition of growth at 10 µM [26]: < 10%; inhibition of growth at 10 µM [27]: < 10%; inhibition of growth at 10 µM [28]: 10.7%; inhibition of growth at 10 µM [29]: < 10%
